In ChEMBL document CHEMBL1153046, “Synthesis and antitumor activity of substituted triazolo[4,3-a]pyrimidin-6-sulfonamide with an incorporated thiazolidinone moiety” (2009):

What was measured:
Assay type in all cases: functional
OVCAR-4 = test: Growth inhibition of human OVCAR4 cells after 48 hrs by sulforhodamine B assay; conditions: OVCAR-4, 48 h
In short: (§1)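 NCI 60-cell-line panel. Cells are grown in RPMI1640 with 5% fetal calf serum and 2 mM L-glutamine, seeded at a density set by growth characteristics, and preincubated 24 h. Compound is tested at a minimum of five concentrations at 10-fold dilution, with 48 h continuous exposure. Viability is read by sulforhodamine B protein assay. GI50, TGI and LC50 come from dose-response curves.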

SF-268 = test: Antiproliferative activity against human SF268 cells assessed as cell growth at 100 uM after 48 hrs by alamar blue assay; conditions: SF-268, 48 h, read-out: Activity
In short: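 NCI three-cell-line primary screen. Cells are seeded and preincubated in microtiter plates. Compound is added at a single 10^-4 M concentration and cultures are incubated 48 h. The end-point is read with alamar blue. Results are given as percent growth relative to untreated control cells.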

SF-539 = test: Growth inhibition of human SF539 cells after 48 hrs by sulforhodamine B assay; conditions: SF-539, 48 h; in short: as §1
CAKI-1 = test: Growth inhibition of human Caki1 cells after 48 hrs by sulforhodamine B assay; conditions: CAKI-1, 48 h; in short: as §1
NCI-H522 = test: Growth inhibition of human NCI-H522 cells after 48 hrs by sulforhodamine B assay; conditions: NCI-H522, 48 h; in short: as §1
IGROV-1 = test: Growth inhibition of human IGROV1 cells after 48 hrs by sulforhodamine B assay; conditions: IGROV-1, 48 h; in short: as §1
SK-MEL-28 = test: Growth inhibition of human SK-MEL-28 cells after 48 hrs by sulforhodamine B assay; conditions: SK-MEL-28, 48 h; in short: as §1
ACHN = test: Growth inhibition of human ACHN cells after 48 hrs by sulforhodamine B assay; in short: as §1
HOP-92 = test: Growth inhibition of human HOP92 cells after 48 hrs by sulforhodamine B assay; conditions: HOP-92, 48 h; in short: as §1
SW-620 = test: Growth inhibition of human SW620 cells after 48 hrs by sulforhodamine B assay; conditions: SW-620, 48 h
In short: (§2)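 NCI 60-cell-line panel (nine cancer types), with cells grown in RPMI1640 plus 5% fetal calf serum and 2 mM L-glutamine. Cells are seeded at a density that depends on the line and preincubated 24 h. Compounds are then applied at a minimum of five 10-fold dilutions over a 5-log range with 48 h continuous exposure. Viability is read by SRB protein assay, and GI50 is derived from dose-response curves in units of 10^-5 M.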

SNB-75 = test: Growth inhibition of human SNB75 cells after 48 hrs by sulforhodamine B assay; conditions: SNB-75, 48 h; in short: as §2
786-0 = test: Growth inhibition of human 786-0 cells after 48 hrs by sulforhodamine B assay; conditions: 786-0, 48 h; in short: as §1
MDA-MB-435 = test: Growth inhibition of human MDA-MB-435 cells after 48 hrs by sulforhodamine B assay; conditions: MDA-MB-435, 48 h; in short: as §1
NCI-H322M = test: Growth inhibition of human NCI-H322M cells after 48 hrs by sulforhodamine B assay; in short: as §1
NCI-H460 = test: Growth inhibition of human NCI-H460 cells after 48 hrs by sulforhodamine B assay; conditions: NCI-H460, 48 h; in short: as §1
SK-OV-3 = test: Growth inhibition of human SKOV3 cells after 48 hrs by sulforhodamine B assay; conditions: SK-OV-3, 48 h; in short: as §1
COLO 205 = test: Growth inhibition of human COLO205 cells after 48 hrs by sulforhodamine B assay; conditions: COLO 205, 48 h; in short: as §1
OVCAR-3 = test: Growth inhibition of human OVCAR-3 cells after 48 hrs by sulforhodamine B assay; conditions: OVCAR-3, 48 h; in short: as §1
UACC-257 = test: Growth inhibition of human UACC257 cells after 48 hrs by sulforhodamine B assay; conditions: UACC-257, 48 h; in short: as §2
HCT-15 = test: Growth inhibition of human HCT15 cells after 48 hrs by sulforhodamine B assay; conditions: HCT-15, 48 h; in short: as §1
[1] = Growth inhibition of human […] cells after 48 hrs by sulforhodamine B assay; in short: as §1
SN12C = test: Growth inhibition of human SN12C cells after 48 hrs by sulforhodamine B assay; in short: as §1
NCI-H226 = test: Growth inhibition of human NCI-H226 cells after 48 hrs by sulforhodamine B assay; conditions: NCI-H226, 48 h; in short: as §1
CCRF-CEM = test: Growth inhibition of human CCRF-CEM cells after 48 hrs by sulforhodamine B assay; in short: as §1
OVCAR-5 = test: Growth inhibition of human OVCAR5 cells after 48 hrs by sulforhodamine B assay; conditions: OVCAR-5, 48 h; in short: as §1
SF-295 = test: Growth inhibition of human SF295 cells after 48 hrs by sulforhodamine B assay; conditions: SF-295, 48 h; in short: as §1
RXF 393 = test: Growth inhibition of human RXF393 cells after 48 hrs by sulforhodamine B assay; conditions: RXF 393, 48 h; in short: as §1
T47D = test: Growth inhibition of human T47D cells after 48 hrs by sulforhodamine B assay; in short: as §2
[2] = read-out: LC50 (the source's name)

COc1ccc(/C=N/c2nc3[nH]nc(C)n3c(=O)c2S(=O)(=O)NN2C(=O)C(CN3CCOCC3)SC2c2cccs2)cc1 (centres undefined)
GI50 (OVCAR-4): > 100 µM
LC50 (OVCAR-4): > 100 µM
TGI (OVCAR-4): > 100 µM
growth at 100 µM (SF-268): 56%
GI50 (SF-539): 7.24 µM
LC50 (SF-539): > 100 µM
TGI (SF-539): 30.4 µM
GI50 (CAKI-1): 12.1 µM
LC50 (50% lethal concentration) (CAKI-1): > 100 µM
TGI (CAKI-1): > 100 µM
GI50 (NCI-H522): 4.35 µM
TGI (NCI-H522): 27.3 µM
GI50 (IGROV-1): 3.95 µM
LC50 (IGROV-1): > 100 µM
TGI (IGROV-1): 34.8 µM
GI50 (SK-MEL-28): 82.1 µM
TGI (SK-MEL-28): > 100 µM
GI50 (ACHN): 5.48 µM
TGI (ACHN): > 100 µM
CC50 (ACHN; [2]): > 100 µM
GI50 (HOP-92): 12.4 µM
LC50 (HOP-92): > 100 µM
TGI (HOP-92): > 100 µM
GI50 (SW-620): 6.11 µM
GI50 (SNB-75): 35.5 µM
TGI (SNB-75): > 100 µM
GI50 (786-0): 5.82 µM
TGI (786-0): > 100 µM
CC50 (786-0; [2]): > 100 µM
GI50 (MDA-MB-435): 3.26 µM
TGI (MDA-MB-435): 36 µM
GI50 (NCI-H322M): 56.9 µM
TGI (NCI-H322M): > 100 µM
GI50 (NCI-H460): 5.32 µM
TGI (NCI-H460): > 100 µM
GI50 (SK-OV-3): 20.2 µM
TGI (SK-OV-3): > 100 µM
GI50 (COLO 205): 14.9 µM
TGI (COLO 205): 12.8 µM
GI50 (OVCAR-3): 3.6 µM
LC50 (concentration killing 50% of cells) (OVCAR-3): > 100 µM
TGI (OVCAR-3): > 100 µM
GI50 (UACC-257): 6.77 µM
LC50 (UACC-257): > 100 µM
TGI (UACC-257): > 100 µM
GI50 (HCT-15): 4.52 µM
TGI (HCT-15): 71.7 µM
GI50 [1]: 3.86 µM
TGI [1]: 26.2 µM
CC50 [1, 2]: > 100 µM
GI50 (SN12C): 16.8 µM
LC50 (SN12C): > 100 µM
TGI (SN12C): 85.7 µM
GI50 (NCI-H226): 24.5 µM
LC50 (concentration killing 50% of cells) (NCI-H226): > 100 µM
TGI (NCI-H226): > 100 µM
GI50 (CCRF-CEM): 6.27 µM
TGI (CCRF-CEM): > 100 µM
GI50 (OVCAR-5): 43.4 µM
LC50 (concentration causing 50% net cell kill) (OVCAR-5): > 100 µM
TGI (OVCAR-5): > 100 µM
GI50 (SF-295): 4.69 µM
LC50 (concentration killing 50% of cells) (SF-295): > 100 µM
TGI (SF-295): > 100 µM
GI50 (RXF 393): 16.6 µM
TGI (RXF 393): 94.2 µM
CC50 (RXF 393; [2]): > 100 µM
GI50 (T47D): 48 µM
TGI (T47D): > 100 µM
